Measurements taken from ChEMBL document CHEMBL1141933 (J Med Chem, 2005).

Assays:
Plasmodium falciparum [1] = test: Effective dose against chloroquine-resistant, pyrimethamine-resistant, mefloquine-sensitive Plasmodium falciparum W2; format: functional; conditions: read-out: ED50 (the source's name)
Method in brief: (§1)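 Asynchronous blood-stage culture (0.5% parasitemia, 0.5% hematocrit) in RPMI-1640 with 20% heat-inactivated human A+ plasma, human A+ erythrocytes. Compound added from DMSO, 48 h at 37 C under 5% CO2/5% O2/90% N2. [8-3H]hypoxanthine then added for a further 24 h and uptake counted. Uninfected-RBC background subtracted; DMSO vehicle = 100% growth. ED50 by linear regression, mean of at least two runs.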

[2] = molecular target: Protein farnesyltransferase (Rattus norvegicus, UniProt Q02293+Q04631); test: Inhibition of biotinylated lamin B peptide farnesylation by rat farnesyltransferase; format: protein-complex assay
[3] = molecular target: T1, Protein farnesyltransferase (PFT) (Plasmodium falciparum, UniProt Q5EI73+Q5EI74); test: Inhibition of biotinylated lamin B peptide farnesylation by Plasmodium falciparum farnesyltransferase; format: protein-complex assay
T1 sequence (Q5EI73 whole entry): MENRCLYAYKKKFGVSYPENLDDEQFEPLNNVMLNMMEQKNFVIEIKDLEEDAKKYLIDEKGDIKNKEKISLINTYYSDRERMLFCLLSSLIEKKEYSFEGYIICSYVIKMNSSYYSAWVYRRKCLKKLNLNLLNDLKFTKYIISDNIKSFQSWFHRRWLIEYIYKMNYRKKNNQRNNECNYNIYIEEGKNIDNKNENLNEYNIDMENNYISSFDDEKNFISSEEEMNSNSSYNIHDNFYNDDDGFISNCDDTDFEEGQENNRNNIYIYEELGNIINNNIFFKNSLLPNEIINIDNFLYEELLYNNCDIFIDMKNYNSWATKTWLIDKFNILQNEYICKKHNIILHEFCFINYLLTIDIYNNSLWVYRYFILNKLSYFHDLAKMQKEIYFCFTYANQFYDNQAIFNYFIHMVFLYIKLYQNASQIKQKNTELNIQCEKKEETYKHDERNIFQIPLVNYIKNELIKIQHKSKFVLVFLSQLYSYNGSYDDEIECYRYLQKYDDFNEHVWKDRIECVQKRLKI
T1 sequence (Q5EI74 whole entry): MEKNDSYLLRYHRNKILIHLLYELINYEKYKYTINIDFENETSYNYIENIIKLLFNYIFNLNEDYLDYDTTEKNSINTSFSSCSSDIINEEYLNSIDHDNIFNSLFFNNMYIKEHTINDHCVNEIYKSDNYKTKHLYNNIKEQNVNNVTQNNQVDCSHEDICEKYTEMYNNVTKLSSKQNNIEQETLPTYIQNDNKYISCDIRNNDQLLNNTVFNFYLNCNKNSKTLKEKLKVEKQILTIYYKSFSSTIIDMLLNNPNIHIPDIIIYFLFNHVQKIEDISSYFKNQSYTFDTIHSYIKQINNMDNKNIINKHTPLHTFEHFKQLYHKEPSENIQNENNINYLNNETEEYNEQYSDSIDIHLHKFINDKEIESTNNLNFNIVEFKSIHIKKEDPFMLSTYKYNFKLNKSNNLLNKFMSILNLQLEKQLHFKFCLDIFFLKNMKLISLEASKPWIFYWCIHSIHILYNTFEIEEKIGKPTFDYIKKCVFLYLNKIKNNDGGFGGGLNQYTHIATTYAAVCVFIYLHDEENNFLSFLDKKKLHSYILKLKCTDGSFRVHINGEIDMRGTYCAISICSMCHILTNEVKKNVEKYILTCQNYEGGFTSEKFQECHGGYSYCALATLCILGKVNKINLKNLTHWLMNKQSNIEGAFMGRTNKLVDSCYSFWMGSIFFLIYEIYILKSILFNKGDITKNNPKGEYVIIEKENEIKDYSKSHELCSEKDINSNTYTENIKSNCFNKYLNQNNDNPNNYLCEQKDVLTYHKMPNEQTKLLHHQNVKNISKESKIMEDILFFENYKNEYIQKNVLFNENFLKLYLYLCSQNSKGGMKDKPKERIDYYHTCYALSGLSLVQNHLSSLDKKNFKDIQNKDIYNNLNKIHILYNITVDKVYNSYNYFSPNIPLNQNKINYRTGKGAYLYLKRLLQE

Plasmodium falciparum [4] = test: Effective dose against chloroquine-resistant, pyrimethamine-resistant, mefloquine-sensitive Plasmodium falciparum K1; format: functional; conditions: read-out: ED50 (the source's name); method in brief: as §1
Plasmodium falciparum [5] = test: Effective dose against chloroquine-sensitive, pyrimethamine-sensitive, mefloquine-sensitive Plasmodium falciparum 3D7; format: functional; conditions: read-out: ED50 (the source's name)
Method in brief: (§2)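 Asynchronous culture in human A+ erythrocytes at 0.5% parasitemia and 0.5% hematocrit, in RPMI-1640 with 20% heat-inactivated human A+ plasma. Compound added in DMSO; 48 h at 37 C under 5% CO2/5% O2/90% N2. [8-3H]hypoxanthine added for a further 24 h, then incorporation counted. Uninfected-RBC background subtracted; DMSO = 100% growth. ED50 by linear regression; ≥2 tests, mean.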

Plasmodium falciparum [6] = test: Effective dose against chloroquine-resistant, pyrimethamine-resistant, mefloquine-resistant Plasmodium falciparum Dd2; format: functional; conditions: read-out: ED50 (the source's name); method in brief: as §1
Plasmodium falciparum [7] = test: Effective dose against chloroquine-sensitive, pyrimethamine-sensitive, mefloquine-sensitive Plasmodium falciparum HB3; format: functional; conditions: read-out: ED50 (the source's name); method in brief: as §2
Plasmodium falciparum [8] = test: Effective dose against Plasmodium falciparum 3D7; format: functional; conditions: read-out: ED50 (the source's name); method in brief: as §2
Plasmodium falciparum [9] = test: Effective dose against Plasmodium falciparum; format: functional; conditions: read-out: ED50 (the source's name)

| Compound | EC50 (Plasmodium falciparum [1]) [nM] | IC50 [2] [nM] | IC50 [3] [nM] | EC50 (Plasmodium falciparum [4]) [nM] | EC50 (Plasmodium falciparum [5]) [nM] | EC50 (Plasmodium falciparum [6]) [nM] | EC50 (Plasmodium falciparum [7]) [nM] | EC50 (Plasmodium falciparum [8]) [nM] | EC50 (Plasmodium falciparum [9]) [nM] |
| --- | --- | --- | --- | --- | --- | --- | --- | --- | --- |
| C=C(C)CN(C1Cc2cc(C#N)ccc2N(Cc2cncn2C)C1)S(=O)(=O)c1cn(C)cn1 (configuration not stated) | 21 | 0.7 | 0.6 | 15 | 7 | 10 | 12 |  |  |
| Cn1cnc(S(=O)(=O)N(Cc2ccccc2)C2Cc3cc(C#N)ccc3N(Cc3cncn3C)C2)c1 (configuration not stated) | 14 | 1.2 | 0.6 | 9 | 5 | 8 | 10 |  |  |
| Cn1cnc(S(=O)(=O)N(CC(=O)OC(C)(C)C)C2Cc3cc(C#N)ccc3N(Cc3cncn3C)C2)c1 (configuration not stated) |  | 1.2 | 0.9 | 20 | 5 | 6 | 7 |  |  |
| Cc1ccccc1CN(C1Cc2cc(C#N)ccc2N(Cc2cncn2C)C1)S(=O)(=O)c1cn(C)cn1 (configuration not stated) |  | 3.4 | 1.5 |  |  |  |  | 55 |  |
| Cn1cncc1CN1CC(N(Cc2ccccn2)S(=O)(=O)c2ccccn2)Cc2cc(C#N)ccc21 (configuration not stated) |  | 3.8 | 2.8 |  |  |  |  | 51 |  |
| Cn1cncc1CN1CC(N(CC(=O)NC(C)(C)C)S(=O)(=O)c2nccn2C)Cc2cc(C#N)ccc21 (configuration not stated) |  | 5 | 8 |  |  |  |  | > 5000 |  |
| C=C(Br)CN(C1Cc2cc(C#N)ccc2N(Cc2cncn2C)C1)S(=O)(=O)c1cn(C)cn1 (configuration not stated) | 14 | 0.8 | 0.4 | 10 | 6 | 10 | 10 |  |  |
| Cn1cnc(S(=O)(=O)N(Cc2ccc3ccccc3c2Br)C2Cc3cc(C#N)ccc3N(Cc3cncn3C)C2)c1 (configuration not stated) |  | 1000 | 28 |  |  |  |  | 3000 |  |
| Cn1cnc(S(=O)(=O)N(CC(=O)NC(C)(C)C)C2Cc3cc(C#N)ccc3N(Cc3cncn3C)C2)c1 (configuration not stated) | 8 | 1.5 | 1.2 | 7 | 5 | 4 | 7 |  |  |
| Cn1cncc1CN1CC(N(CC(=O)NC(C)(C)C)S(=O)(=O)c2cccnc2)Cc2cc(C#N)ccc21 (configuration not stated) |  | 6 | 25 |  |  |  |  | 2700 |  |
| Cn1cncc1CN1CC(N(CC(=O)NC(C)(C)C)S(=O)(=O)Cc2ccc(F)cc2)Cc2cc(C#N)ccc21 (configuration not stated) |  | 7.6 | 42 |  |  |  |  | > 5000 |  |
| Cn1cncc1C(O)(CN1CCC(C#N)=C(c2cccc3ccccc23)C1)c1ccc(C#N)cc1 (configuration not stated) |  |  | 9 |  |  |  |  |  | > 5000 |
| N#Cc1ccc(Cn2cncc2CN[C@H]2CCN(Cc3cccc(Cl)c3)C2=O)cc1 |  |  |  |  |  |  |  |  | > 5000 |
| CSCC[C@H](NC(=O)c1ccc(CNCc2cnc[nH]2)cc1-c1ccccc1C)C(=O)OCc1ccccc1 |  |  | 1000 |  |  |  |  |  | 150 |
| CCSC[C@H](CC1CCCCC1)NCc1ccc(C(=O)N[C@@H](CCSC)C(=O)O)c(-c2ccccc2C)c1 |  |  | 5 |  |  |  |  |  | > 5000 |
| Cn1cncc1CN1CC(N(Cc2cc3nsnc3cc2Cl)S(=O)(=O)c2ccccn2)Cc2cc(C#N)ccc21 (configuration not stated) |  | 10 | 55 |  |  |  |  | 3000 |  |
| Cc1onc(-c2ccccc2)c1CN(C1Cc2cc(C#N)ccc2N(Cc2cncn2C)C1)S(=O)(=O)c1ccccn1 (configuration not stated) |  | 3 | 0.8 |  |  |  |  | 113 |  |
| Cn1cnc(S(=O)(=O)N(CC2CCN(C(=O)OC(C)(C)C)CC2)C2Cc3cc(C#N)ccc3N(Cc3cncn3C)C2)c1 (configuration not stated) |  | 3.2 | 1.1 |  |  |  |  | 100 |  |
| Cn1cncc1CN1CC(N(Cc2ccc3ccccc3c2Br)S(=O)(=O)c2ccccn2)Cc2cc(C#N)ccc21 (configuration not stated) |  | 440 | 165 |  |  |  |  | 2750 |  |
| Cn1cncc1CN1CC(N(CC(=O)NC(C)(C)C)S(=O)(=O)c2ccncc2)Cc2cc(C#N)ccc21 (configuration not stated) |  | 160 | 1000 |  |  |  |  | > 5000 |  |
| Cn1cncc1CN1CC(N(CC(=O)NC(C)(C)C)S(=O)(=O)c2ccccn2)Cc2cc(C#N)ccc21 (configuration not stated) |  | 1.8 | 1.4 |  |  |  |  | 85 |  |
| CSCC[C@H](NC(=O)c1ccc(CNCc2c[nH]cn2)cc1-c1ccccc1C)C(=O)O |  |  | 15 |  |  |  |  |  | > 20000 |
| CCN(CC)CCCC(C)Nc1ccnc2cc(Cl)ccc12 (configuration not stated) [CHLOROQUINE] | 125 |  |  | 200 | 8 | 78 | 5 |  |  |
| NC(=O)N1CCC(CC(=O)N2CCC([C@H]3c4ncc(Br)cc4CCc4cc(Cl)cc(Br)c43)CC2)CC1 [LONAFARNIB] |  |  | > 250 |  |  |  |  |  | 3000 |
| O[C@H](c1cc(C(F)(F)F)nc2c(C(F)(F)F)cccc12)[C@@H]1CCCCN1 [MEFLOQUINE] | 9 |  |  | 10 | 24 | 100 | 29 |  |  |
| CCc1nc(N)nc(N)c1-c1ccc(Cl)cc1 [PYRIMETHAMINE] |  |  |  | 25000 | 39 | 16000 | 2 |  |  |
| Cn1cncc1[C@@](N)(c1ccc(Cl)cc1)c1ccc2c(c1)c(-c1cccc(Cl)c1)cc(=O)n2C [TIPIFARNIB] |  |  | 7 |  |  |  |  |  | 3000 |
